What was measured:
CYP2B6 = target: T1, CYP2B6 (Homo sapiens, UniProt P20813); assay: Inhibition of CYP2B6; format: biochemical
T1 sequence (P20813 1-491): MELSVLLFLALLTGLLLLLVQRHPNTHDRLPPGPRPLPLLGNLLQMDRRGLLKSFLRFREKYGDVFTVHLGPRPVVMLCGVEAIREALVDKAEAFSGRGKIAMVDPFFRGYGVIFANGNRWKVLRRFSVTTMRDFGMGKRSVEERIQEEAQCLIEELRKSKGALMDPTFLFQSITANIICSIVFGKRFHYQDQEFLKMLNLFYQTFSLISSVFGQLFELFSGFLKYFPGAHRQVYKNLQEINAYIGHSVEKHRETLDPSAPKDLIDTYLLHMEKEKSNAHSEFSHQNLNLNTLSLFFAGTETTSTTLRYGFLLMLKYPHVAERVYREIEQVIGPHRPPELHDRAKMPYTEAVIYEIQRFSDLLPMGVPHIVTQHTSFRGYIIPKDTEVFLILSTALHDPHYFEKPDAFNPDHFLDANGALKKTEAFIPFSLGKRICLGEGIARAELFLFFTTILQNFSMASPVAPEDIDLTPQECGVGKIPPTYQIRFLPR
Outline: (§1)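 Recombinant human CYPs at 0.1 mg mL−1 protein, each with its probe substrate near Km: coumarin 100 μM (2A6), bupropion 100 μM (2B6), paclitaxel 60 μM (2C8), tolbutamide 200 μM (2C9), mephenytoin 100 μM (2C19), chlorzoxazone 200 μM (2E1). Incubated at 37 °C with or without test compound at 1, 10 or 100 μM. UHPLC-TQD-MS read-out; triplicate.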

CYP3A5 = CYP3A5 (Homo sapiens, UniProt P20815); assay: Inhibition of CYP3A5; format: biochemical; conditions: PI-103 1, 10 and 100 μM
Outline: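 Recombinant human CYPs at 0.05 mg mL−1 protein, each with its probe substrate near Km: ethoxyresorufin 1 μM (CYP1A1), phenacetin 100 μM (CYP1A2), nifedipine 40 μM (CYP3A4, 3A5). Incubated at 37 °C without (control) or with test compound at 1, 10 and 100 μM. Supernatant analysed by UHPLC-TQD-MS; activity relative to control; triplicate.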

BCRP = BCRP (Homo sapiens, UniProt Q9UNQ0); assay: M2 excretion in HeLa1A9 cells after shRNA knock-down of BCRP; format: cell-based
Outline: (§2)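 shRNA plasmid against BCRP, MRP1, MRP3 or MRP4 transfected into UGT1A9-expressing HeLa cells, then exposed to 5 μM test compound in HBSS. Medium sampled at 30–120 min with replacement; cells collected at 120 min. UHPLC gave extracellular and intracellular glucuronide, excretion rate, efflux clearance (excretion rate/intracellular concentration) and fraction metabolized (fmet), each compared with control. Triplicate.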

CYP2E1 = CYP2E1 (Homo sapiens, UniProt P05181); assay: Inhibition of CYP2E1; format: biochemical
CYP2E1, sequence (P05181 whole entry): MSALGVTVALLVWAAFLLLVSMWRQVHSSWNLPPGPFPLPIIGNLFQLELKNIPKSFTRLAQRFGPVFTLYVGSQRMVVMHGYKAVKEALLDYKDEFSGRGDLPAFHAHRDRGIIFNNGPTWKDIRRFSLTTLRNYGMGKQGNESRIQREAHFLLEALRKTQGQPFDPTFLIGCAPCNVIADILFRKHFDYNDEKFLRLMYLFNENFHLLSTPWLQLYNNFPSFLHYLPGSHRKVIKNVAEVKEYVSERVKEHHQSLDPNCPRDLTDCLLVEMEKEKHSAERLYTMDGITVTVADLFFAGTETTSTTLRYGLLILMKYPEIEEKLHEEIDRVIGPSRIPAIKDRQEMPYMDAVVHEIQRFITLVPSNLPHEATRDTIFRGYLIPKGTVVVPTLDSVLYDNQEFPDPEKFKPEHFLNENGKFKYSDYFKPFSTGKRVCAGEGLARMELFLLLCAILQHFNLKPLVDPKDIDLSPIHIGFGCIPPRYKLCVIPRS
Outline: as §1

MRP1 = MRP1 (Homo sapiens, UniProt P33527); assay: M2 excretion in HeLa1A9 cells after shRNA knock-down of MRP1; format: cell-based; conditions: MRP1 partially silenced
Outline: as §2

UGT2B4 = UGT2B4 (Homo sapiens, UniProt P06133); assay: Inhibition of UGT2B4; format: biochemical; conditions: PI-103 1, 10 and 100 μM
UGT2B4, sequence (P06133 24-528): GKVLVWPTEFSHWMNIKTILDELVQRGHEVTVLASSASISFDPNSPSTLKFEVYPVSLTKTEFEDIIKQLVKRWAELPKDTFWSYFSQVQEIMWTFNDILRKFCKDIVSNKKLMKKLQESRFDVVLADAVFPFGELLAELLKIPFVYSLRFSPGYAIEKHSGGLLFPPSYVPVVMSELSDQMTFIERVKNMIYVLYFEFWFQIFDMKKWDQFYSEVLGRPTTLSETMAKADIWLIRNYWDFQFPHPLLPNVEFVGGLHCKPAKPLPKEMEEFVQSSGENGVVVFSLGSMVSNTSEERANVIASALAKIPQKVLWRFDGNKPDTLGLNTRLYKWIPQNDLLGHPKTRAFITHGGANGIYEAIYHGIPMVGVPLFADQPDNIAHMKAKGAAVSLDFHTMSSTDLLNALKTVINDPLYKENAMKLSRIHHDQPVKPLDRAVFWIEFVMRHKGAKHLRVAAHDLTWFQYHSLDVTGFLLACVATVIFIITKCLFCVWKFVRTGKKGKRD
Outline: (§3)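 Recombinant human UGTs screened with probe substrates: β-estradiol for UGT1A1, propofol for 1A9, and 4-methylumbelliferone for 1A3, 1A6, 1A7, 1A8, 1A10, 2B4, 2B7, 2B10, 2B15 and 2B17. Incubated at 37 °C without (control) or with test compound at 1, 10 or 100 μM. Glucuronide formation measured relative to control; triplicate.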

UGT2B15 = UGT2B15 (Homo sapiens, UniProt P54855); assay: Inhibition of UGT2B15; format: biochemical; conditions: PI-103 1, 10 and 100 μM
UGT2B15, sequence (P54855 24-530): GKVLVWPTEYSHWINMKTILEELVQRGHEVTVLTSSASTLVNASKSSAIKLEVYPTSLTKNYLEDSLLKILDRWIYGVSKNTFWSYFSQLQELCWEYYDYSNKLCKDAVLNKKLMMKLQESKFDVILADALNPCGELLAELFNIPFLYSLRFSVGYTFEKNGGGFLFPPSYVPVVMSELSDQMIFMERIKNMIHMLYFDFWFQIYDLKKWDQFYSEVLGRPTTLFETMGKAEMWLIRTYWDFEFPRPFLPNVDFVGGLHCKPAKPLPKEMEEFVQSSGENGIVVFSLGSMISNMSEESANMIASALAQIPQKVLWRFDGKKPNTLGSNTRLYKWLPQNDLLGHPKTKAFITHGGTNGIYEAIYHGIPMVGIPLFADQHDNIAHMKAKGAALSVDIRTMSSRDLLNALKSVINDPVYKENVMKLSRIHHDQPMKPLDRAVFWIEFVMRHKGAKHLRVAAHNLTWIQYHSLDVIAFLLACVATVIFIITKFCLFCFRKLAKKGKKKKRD
Outline: as §3

p110β = conditions: cited from earlier work
DNA-PK = conditions: cited from earlier work
p110δ = conditions: cited from earlier work
[1] = tested on: normal hematopoietic progenitors; conditions: cited from earlier work
UGT1A8 = UGT1A8 (Homo sapiens, UniProt Q9HAW9); assay: Inhibition of UGT1A8; format: biochemical; conditions: PI-103 1, 10 and 100 μM
UGT1A8, sequence (Q9HAW9 26-530): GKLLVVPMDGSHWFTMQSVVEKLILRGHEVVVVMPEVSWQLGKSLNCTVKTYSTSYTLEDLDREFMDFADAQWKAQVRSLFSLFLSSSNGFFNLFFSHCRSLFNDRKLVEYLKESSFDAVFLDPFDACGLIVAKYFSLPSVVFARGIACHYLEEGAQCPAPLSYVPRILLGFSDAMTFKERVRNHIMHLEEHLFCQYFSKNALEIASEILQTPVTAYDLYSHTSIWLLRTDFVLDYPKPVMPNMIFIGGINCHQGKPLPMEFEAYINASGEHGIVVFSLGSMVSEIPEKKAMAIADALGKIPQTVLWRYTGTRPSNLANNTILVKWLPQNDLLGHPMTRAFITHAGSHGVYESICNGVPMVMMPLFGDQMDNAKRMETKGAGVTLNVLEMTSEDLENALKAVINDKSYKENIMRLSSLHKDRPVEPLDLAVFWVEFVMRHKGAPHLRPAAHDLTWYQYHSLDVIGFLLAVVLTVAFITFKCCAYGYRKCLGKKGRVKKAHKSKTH
Outline: as §3

p110α = conditions: cited from earlier work
CYP2A6 = CYP2A6 (Homo sapiens, UniProt P11509); assay: Inhibition of CYP2A6; format: biochemical; conditions: PI-103 1, 10 and 100 μM
Outline: as §1

CYP2C9 = CYP2C9 (Homo sapiens, UniProt P11712); assay: Inhibition of CYP2C9; format: biochemical
CYP2C9, sequence (P11712 whole entry): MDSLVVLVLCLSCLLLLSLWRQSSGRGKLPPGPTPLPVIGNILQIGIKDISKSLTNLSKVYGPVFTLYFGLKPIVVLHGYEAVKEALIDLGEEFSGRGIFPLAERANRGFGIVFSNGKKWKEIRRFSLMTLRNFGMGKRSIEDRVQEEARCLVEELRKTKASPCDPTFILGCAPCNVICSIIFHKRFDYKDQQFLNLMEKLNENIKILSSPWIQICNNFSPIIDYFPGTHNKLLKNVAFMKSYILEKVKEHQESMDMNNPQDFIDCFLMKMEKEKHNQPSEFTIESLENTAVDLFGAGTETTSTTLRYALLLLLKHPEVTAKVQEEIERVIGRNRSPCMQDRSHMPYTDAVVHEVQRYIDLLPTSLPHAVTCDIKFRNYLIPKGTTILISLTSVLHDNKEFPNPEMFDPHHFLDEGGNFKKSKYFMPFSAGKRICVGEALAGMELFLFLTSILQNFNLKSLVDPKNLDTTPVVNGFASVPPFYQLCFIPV
Outline: as §1

UGT1A9 = UGT1A9 (Homo sapiens, UniProt O60656); assay: Inhibition of UGT1A9; format: biochemical
UGT1A9, sequence (O60656 26-530): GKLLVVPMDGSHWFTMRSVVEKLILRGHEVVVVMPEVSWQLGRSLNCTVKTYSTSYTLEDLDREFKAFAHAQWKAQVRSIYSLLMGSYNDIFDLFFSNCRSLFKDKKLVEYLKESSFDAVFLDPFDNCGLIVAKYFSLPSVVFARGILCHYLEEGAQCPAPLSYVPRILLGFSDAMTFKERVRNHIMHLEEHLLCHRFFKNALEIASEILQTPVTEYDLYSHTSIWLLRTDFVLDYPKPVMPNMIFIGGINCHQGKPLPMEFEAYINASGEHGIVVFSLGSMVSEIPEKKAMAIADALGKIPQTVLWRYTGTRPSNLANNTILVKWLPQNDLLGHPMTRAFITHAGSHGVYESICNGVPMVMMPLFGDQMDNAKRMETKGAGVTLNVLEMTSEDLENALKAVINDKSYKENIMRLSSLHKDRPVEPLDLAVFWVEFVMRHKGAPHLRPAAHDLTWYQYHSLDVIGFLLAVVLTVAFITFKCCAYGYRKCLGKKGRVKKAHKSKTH
Outline: as §3

HeLa cells = assay: Toxicity of PI-103 in HeLa cells; format: cell-based, human; conditions: within the experimental concentrations (maximal 5 μM)
CYP2C8 = CYP2C8 (Homo sapiens, UniProt P10632); assay: Inhibition of CYP2C8; format: biochemical; conditions: PI-103 1, 10 and 100 μM
Outline: as §1

UGT1A6 = UGT1A6 (Homo sapiens, UniProt P19224); assay: Inhibition of UGT1A6; format: biochemical
Outline: as §3

UGT2B10 = UGT2B10 (Homo sapiens, UniProt P36537); assay: Inhibition of UGT2B10; format: biochemical; conditions: PI-103 1, 10 and 100 μM
Outline: as §3

p110γ = conditions: cited from earlier work
MRP3 = MRP3 (Homo sapiens, UniProt O15438); assay: M2 excretion in HeLa1A9 cells after shRNA knock-down of MRP3; format: cell-based; conditions: MRP3 silenced, p > 0.05
Outline: as §2

UGT1A1 = UGT1A1 (Homo sapiens, UniProt P22309); assay: Inhibition of UGT1A1; format: biochemical; conditions: PI-103 1, 10 and 100 μM
UGT1A1, sequence (P22309 26-533): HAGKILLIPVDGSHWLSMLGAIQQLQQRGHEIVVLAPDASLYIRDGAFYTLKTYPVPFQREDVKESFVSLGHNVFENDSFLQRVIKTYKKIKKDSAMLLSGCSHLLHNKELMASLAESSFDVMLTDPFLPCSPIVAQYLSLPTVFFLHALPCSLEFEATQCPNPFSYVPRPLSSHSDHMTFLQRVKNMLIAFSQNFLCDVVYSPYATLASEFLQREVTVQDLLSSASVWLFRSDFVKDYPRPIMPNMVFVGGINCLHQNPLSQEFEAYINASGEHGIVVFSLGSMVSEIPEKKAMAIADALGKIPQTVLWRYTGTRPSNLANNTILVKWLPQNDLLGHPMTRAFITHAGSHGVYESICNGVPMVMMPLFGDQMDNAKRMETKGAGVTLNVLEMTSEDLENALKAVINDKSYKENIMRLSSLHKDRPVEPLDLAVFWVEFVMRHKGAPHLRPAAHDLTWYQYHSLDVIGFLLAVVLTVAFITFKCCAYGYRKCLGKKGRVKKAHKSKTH
Outline: as §3

MRP4 = MRP4 (Homo sapiens, UniProt O15439); assay: M2 excretion in HeLa1A9 cells after shRNA knock-down of MRP4; format: cell-based; conditions: MRP4 silencing
MRP4, sequence (O15439 whole entry): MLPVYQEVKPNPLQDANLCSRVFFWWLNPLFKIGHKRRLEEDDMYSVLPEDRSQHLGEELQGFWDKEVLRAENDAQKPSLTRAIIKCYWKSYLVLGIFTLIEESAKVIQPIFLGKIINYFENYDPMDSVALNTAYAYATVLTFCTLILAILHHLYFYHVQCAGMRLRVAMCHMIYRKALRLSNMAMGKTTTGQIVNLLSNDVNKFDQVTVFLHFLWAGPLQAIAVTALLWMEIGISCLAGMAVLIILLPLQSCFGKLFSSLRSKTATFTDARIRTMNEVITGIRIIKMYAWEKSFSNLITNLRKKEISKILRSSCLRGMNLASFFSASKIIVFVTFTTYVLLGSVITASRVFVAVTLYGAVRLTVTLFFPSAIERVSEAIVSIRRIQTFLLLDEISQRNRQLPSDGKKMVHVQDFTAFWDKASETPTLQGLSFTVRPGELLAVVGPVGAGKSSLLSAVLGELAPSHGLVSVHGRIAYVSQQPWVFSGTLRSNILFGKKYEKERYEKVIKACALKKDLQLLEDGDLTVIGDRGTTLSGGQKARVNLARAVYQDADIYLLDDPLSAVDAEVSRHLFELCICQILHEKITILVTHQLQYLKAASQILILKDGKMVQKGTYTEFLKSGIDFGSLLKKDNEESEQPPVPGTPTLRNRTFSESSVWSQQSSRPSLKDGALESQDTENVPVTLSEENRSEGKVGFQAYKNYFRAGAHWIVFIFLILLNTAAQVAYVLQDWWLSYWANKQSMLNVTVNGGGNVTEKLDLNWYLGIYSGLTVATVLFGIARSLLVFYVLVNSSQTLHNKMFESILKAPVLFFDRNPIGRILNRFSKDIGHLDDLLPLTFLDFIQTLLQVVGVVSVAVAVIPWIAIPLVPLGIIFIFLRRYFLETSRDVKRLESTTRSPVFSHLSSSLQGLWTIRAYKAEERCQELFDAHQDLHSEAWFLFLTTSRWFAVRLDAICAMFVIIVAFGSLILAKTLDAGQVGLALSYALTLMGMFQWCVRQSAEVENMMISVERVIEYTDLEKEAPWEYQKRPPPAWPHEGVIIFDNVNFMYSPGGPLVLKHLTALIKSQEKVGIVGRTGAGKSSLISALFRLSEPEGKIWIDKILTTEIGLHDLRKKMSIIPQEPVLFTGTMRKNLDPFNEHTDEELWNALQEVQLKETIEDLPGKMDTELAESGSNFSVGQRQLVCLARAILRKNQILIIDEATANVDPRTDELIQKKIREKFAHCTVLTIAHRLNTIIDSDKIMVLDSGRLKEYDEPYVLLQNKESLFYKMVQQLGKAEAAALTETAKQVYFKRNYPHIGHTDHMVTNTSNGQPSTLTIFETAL
Outline: as §2

mice = conditions: cited from earlier work

For `Oc1cccc(-c2nc(N3CCOCC3)c3oc4ncccc4c3n2)c1` [PI-103], the IC50 (CYP2B6) was 2250 ± 280 nM, the Ki (CYP2B6) was 640 ± 220 nM and the residual activity (CYP2B6; CYP2B6, 100 μM PI-103) was 29.70 % of the negative control. The Type of inhibition (CYP2B6; CYP2B6, bupropion) was “Mixed-type”, the α (CYP2B6; CYP2B6, bupropion, mixed-type model (selected)) was 5.09 ± 4.48 and the inhibitory effect (CYP3A5) was “negligible or weak”. The “reduction in fraction of metabolized (fmet) PI-103” value (BCRP) was 27.6%, the IC50 (CYP2E1) was 330 ± 40 nM and the Ki (CYP2E1) was 250 ± 10 nM. The residual activity (CYP2E1; CYP2E1, 100 μM PI-103) was 13.69 % of the negative control, the Type of inhibition (CYP2E1; CYP2E1, chlorzoxazone) was “Noncompetitive” and the “reduction in fmet value” (MRP1) was 29.2%. The inhibitory effect (UGT2B4) was “negligible”, the inhibitory effect (UGT2B15) was “negligible” and the IC50 (p110β) was 88 nM. The IC50 (DNA-PK) was […], the IC50 (p110δ) was […] and the “impact on normal hematopoietic progenitors” value [1] was “little impact”. For the same compound, the inhibitory effect (UGT1A8) was “negligible”, the IC50 (p110α) was […] and the inhibitory effect (CYP2A6) was “negligible or weak”. The IC50 (CYP2C9) was 1160 ± 150 nM, the Ki (CYP2C9) was 560 ± 120 nM and the residual activity (CYP2C9; CYP2C9, 100 μM PI-103) was 14.22 % of the negative control. The Type of inhibition (CYP2C9; CYP2C9, tolbutamide) was “Mixed-type”, the α (CYP2C9; CYP2C9, tolbutamide, mixed-type model (selected)) was 2.45 ± 0.94 and the IC50 (UGT1A9) was 16600 ± 1290 nM. For the same compound, the “toxicity in HeLa cells” value (HeLa cells) was “no significant toxicities”, the inhibitory effect (CYP2C8) was “negligible or weak” and the IC50 (UGT1A6) was 168000 ± 15300 nM. The inhibitory effect (UGT2B10) was “negligible”, the IC50 (p110γ) was 150 nM and the “alteration in fmet value of PI-103” value (MRP3) was 9.2%. The inhibitory effect (UGT1A1) was “negligible”, the “decrease in fmet value of PI-103” value (MRP4) was 33.8% and the toxicity in mice (mice) was “little toxicity”.
